This passage reports IC50 results from ChEMBL document CHEMBL4321820, “Identification and Optimization of Mechanism-Based Fluoroallylamine Inhibitors of Lysyl Oxidase-like 2/3” (J Med Chem, 2019).

The test concerns the target T1, Protein-lysine 6-oxidase (Homo sapiens, UniProt P28300).
T1 sequence (P28300 whole entry): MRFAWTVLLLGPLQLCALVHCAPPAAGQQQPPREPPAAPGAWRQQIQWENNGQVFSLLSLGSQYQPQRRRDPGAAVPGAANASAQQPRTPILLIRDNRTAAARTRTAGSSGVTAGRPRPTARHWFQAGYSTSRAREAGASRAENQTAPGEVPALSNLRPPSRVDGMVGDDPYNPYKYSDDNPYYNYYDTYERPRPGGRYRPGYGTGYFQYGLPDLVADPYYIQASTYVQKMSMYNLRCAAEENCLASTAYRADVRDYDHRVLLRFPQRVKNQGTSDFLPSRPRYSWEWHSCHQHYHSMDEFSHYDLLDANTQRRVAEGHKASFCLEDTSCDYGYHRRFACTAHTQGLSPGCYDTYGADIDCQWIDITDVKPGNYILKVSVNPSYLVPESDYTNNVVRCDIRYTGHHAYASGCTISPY
Briefly: Inhibition of LOX in human IMR90 cells using putrescine as substrate preincubated with enzyme for 30 mins followed by substrate addition and measured every 2.5 mins for 30 mins by Amplex-Red oxidation assay. Type of test: cell-based. The essentials:
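IMR90 fibroblasts grown in MEM/10% FBS to 80% confluence, then 48-72 h in phenol-red-free 0.1% FBS medium. Conditioned medium concentrated 40-fold (10 kDa). LOX and LOXL2 separated on a 50 kDa filter in 6 M urea/borate, then diluted back to 1.2 M urea. Preincubated 30 min at 37 °C with compound; Amplex Red/HRP/putrescine readout every 2.5 min over 30 min.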

What is called IC50 is the concentration needed to halve the response being measured. `Cc1c(-c2cccc(S(=O)(=O)N(C)C)c2)c2cc(C(=O)O)ccc2n1C/C(F)=C/CN.Cl`: the IC50 stood at 1.26 µM. That is a single-digit micromolar value.
